Measured values from the array DNA melting data of Ke et al. (doi:10.1101/2024.01.08.574731).

How the values were obtained:
[1] = melting temperature; fluorescence melt of hairpins on a sequencing array, two-state fit, raised by 9.35 °C to match UV melts; conditions: sodium 0.088 M
Method in brief: (§1)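 Two-state fits, bootstrapped, provided melting temperature and folding enthalpy from Cy3 fluorescence normalised to pre-quench Cy3 and to control constructs. Library hairpins with annealed Cy3 and quencher oligos were imaged on a sequenced MiSeq flow cell in 50 mM Na-HEPES pH 8.0, 25 mM NaCl, at 2.5 °C intervals up to 60 °C. Four replicates were combined with inverse-variance weighting. A 9.35 °C upward shift was applied to fitted temperatures to match UV melts.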

[2] = folding enthalpy; higher = less favourable; fluorescence melt of hairpins on a sequencing array, two-state fit; conditions: sodium 0.088 M
Method in brief: as §1

Sequence | Tm [1] | folding enthalpy [2]
GCTTGGCGAAAGCCGCGC ((..(((....)))..)) | 57.6 °C | -15.6 kcal/mol
GCTTGGCGAAAGCCTCGC ((..(((....)))..)) | 41.8 °C | -17.4 kcal/mol
GCTTGGCGAAAGCCTGGC ((..(((....)))..)) | 52.3 °C | -17.4 kcal/mol
GCTTGGCGAAAGCTAAGC ((((.((....)).)))) | 64.7 °C | -30 kcal/mol
GCTTGGGGAAACTCAAGC (((((.(....).))))) | 51.3 °C | -35.8 kcal/mol
GCTTGGTCGAAAGACAGC (((..(((....)))))) | 43.2 °C | -14.8 kcal/mol
GCTTGTCGAAAGACAGC (((.(((....)))))) | 52.9 °C | -19.9 kcal/mol
GCTTGTGGAAACACAGGC ((.((((....)))).)) | 52 °C | -27.2 kcal/mol
GCTTGTGGAAACATAAGC ((((.((....)).)))) | 46.8 °C | -29.9 kcal/mol
GCTTTATCGAAAGATAGC (((..(((....)))))) | 31.6 °C | -12.2 kcal/mol
GCTTTCCGAAAGGACAGC (((.(((....))).))) | 49.9 °C | -35.7 kcal/mol
GCTTTCGAAAGAAAGAGC ((((((....)))..))) | 43.5 °C | -19.7 kcal/mol
GCTTTCGAAAGAAAGC ((((((....)))))) | 65.1 °C | -42.3 kcal/mol
GCTTTCGAAAGAAATAGC ((((((....)))..))) | 36.8 °C | -20 kcal/mol
GCTTTCGAAAGAATGAGC ((((((....)))..))) | 31.9 °C | -14.8 kcal/mol
GCTTTCGAAAGAATTAGC ((((((....)))..))) | 30.5 °C | -15.1 kcal/mol
GCTTTGAAAAAAGC (((((....))))) | 47.4 °C | -21.3 kcal/mol

Sequence | Tm [1] | folding enthalpy [2]
GCTTTGCGAAAGCAAGGC ((.((((....)))).)) | 62.1 °C | -21.3 kcal/mol
GCTTTGCGAAAGCATAGC (((.(((....))).))) | 53.2 °C | -47.2 kcal/mol
GCTTTGCGAAAGCCATGC ((.(.((....)).).)) | 31.3 °C | -11.6 kcal/mol
GCTTTGCGAAAGCTAAGC ((((.((....)).)))) | 62.7 °C | -28.8 kcal/mol
GCTTTGCGAAAGCTCAGC (((..((....))..))) | 44.3 °C | -14.4 kcal/mol
GCTTTGCGAAAGCTGAGC (((..((....))..))) | 56.8 °C | -15.2 kcal/mol
GCTTTGGGAAACCAAAGC (((((((....))))))) | 65 °C | -47.1 kcal/mol
GCTTTGGGAAACCAGAGC (((.(((....))).))) | 48 °C | -27 kcal/mol
GCTTTTGGAAACGAAAGC (((((.(....).))))) | 47.2 °C | -39 kcal/mol
GGAAAACGAAAGTTATCC (((.(((....))).))) | 37 °C | -29.6 kcal/mol
GGAAAACGAAAGTTGTCC (((.(((....))).))) | 44.6 °C | -26.1 kcal/mol
GGAAAATCGAAAGATTCC (((..(((....)))))) | 29.1 °C | -7.3 kcal/mol
GGAAACCGAAAGGTCTCC (((.(((....))).))) | 44.8 °C | -27.5 kcal/mol
GGAAACCGAAAGGTTCC (((.(((....)))))) | 51.9 °C | -18.8 kcal/mol
GGAAACGAAAGTTCCTCC ((((((....)))..))) | 44.1 °C | -18.3 kcal/mol
GGAAACGAAAGTTGCTCC ((((((....)))..))) | 27.1 °C | -12.8 kcal/mol
GGAAACGAAAGTTTCC ((((((....)))))) | 63.3 °C | -34.6 kcal/mol
